In one data set the test system is Solenopsis saevissima. Briefly: Contact toxicity against adult Solenopsis saevissima assessed as mortality after 24 hr. The format is organism-based. The following applies: in vivo, topical_or_ocular. The gist of the method:
(§1)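 Topical application of 0.5 µL test solution in acetone per insect; controls got 0.5 µL acetone alone. Insects were held singly with food in small petri dishes at 25 ± 0.5 °C, 75±5% RH and a 12 h photoperiod. Mortality (dead or motionless insects) was scored at 24 h.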

A further data set relates to Tetragonisca angustula. Nature of the data set: Contact toxicity against adult Tetragonisca angustula assessed as mortality after 24 hr. The following applies: in vivo, topical_or_ocular. The format is organism-based. The method, boiled down: as §1
Data set [1] can be described thus: Contact toxicity against adult Solenopsis saevissima assessed as mortality at contact LD80 for second-instar larvae of Tuta absoluta measured after 24 hr. The settings on record: in vivo, topical or ocular. It is filed as organism-based.
The nature of data set [2]: Contact toxicity against adult Tetragonisca angustula assessed as mortality at contact LD80 for second-instar larvae of Tuta absoluta measured after 24 hr. It is filed as organism-based. The following applies: in vivo, topical or ocular.
Data set [3] is described as follows: Selectivity ratio of LD50 for adult Solenopsis saevissima to LD50 for second-instar larvae of Tuta absoluta. The gist of the method: (§2)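 Test solutions in acetone were applied topically at 0.5 µL per insect, with acetone alone as control. Insects were then held individually in petri dishes with food at 25 ± 0.5 °C, 75±5% RH and a 12 h photoperiod. Mortality (dead or motionless) was scored at 24 h. LD50 values came from probit analysis of dose–mortality data for each species, and SLR50 was computed from these LD50 values.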

The subject of data set [4] is Tuta absoluta. Briefly: Contact toxicity against second-instar larvae of Tuta absoluta assessed as mortality after 24 hr. It is filed as functional. The gist of the method: as §1
A short description of data set [5]: Selectivity ratio of LD50 for adult Tetragonisca angustula to LD50 for second-instar larvae of Tuta absoluta. The gist of the method:
as §2

Data set [6] deals with Tuta absoluta. Nature of the data set: Ratio of permethrin LD50 to compound LD50 for second-instar larvae of Tuta absoluta assessed as mortality after 24 hr. The format is functional.

In the case of `C#CC#CCCCC/C=C/C(=O)NCC(C)C`, the LD80 with Solenopsis saevissima is 2.22 µg/mg; in the data set on Tetragonisca angustula it was 2.02 µg/mg.
For `C#CC#CCCCC/C=C/C(=O)NC[C@H](C)CC`, the values for the mortality at 24 h in data set [1] and in data set [2] were 55% and 59%, respectively. The Ratio in data set [3] amounted to 1.64; in data set [5], 1.35. Further, the LD50 was 1.33 µg/mg in the data set with Solenopsis saevissima, 0.81 µg/mg in the data set with Tuta absoluta [4] and 1.1 µg/mg in the data set with Tetragonisca angustula. Also, the LD80 amounted to 4.4 µg/mg with Solenopsis saevissima, 1.76 µg/mg in the data set on Tuta absoluta [4] and 2.26 µg/mg in the data set with Tetragonisca angustula.
As for `CC1(C)C(C=C(Cl)Cl)C1C(=O)OCc1cccc(Oc2ccccc2)c1` (stereo not drawn) [PERMETHRIN], the mortality at 24 h in data set [1] and in data set [2] was 100% each time. The Ratio stood at 0.00042 in data set [3] and 0.065 in data set [5]. For the same compound, the results for the LD50 with Solenopsis saevissima, in the data set with Tuta absoluta [4] and in the data set on Tetragonisca angustula were 0.046 µg/mg, 0.71 µg/mg and 0.0003 µg/mg, respectively. Besides, the values for the LD80 in the data set with Solenopsis saevissima, with Tuta absoluta [4] and in the data set with Tetragonisca angustula were 1.458 µg/mg, 2.57 µg/mg and 0.002 µg/mg, respectively.
In the case of `C/C=C/C=C\CC/C=C/C(=O)NCC(C)C` [Spilanthol], the mortality – broadly, the share of the test organisms that died – at 24 h in data set [1] stood at 68%; in data set [2] it was 58%. Also, the Ratio came out at 1.38 in data set [3], 2.69 in data set [5] and 5 in the data set on Tuta absoluta [6]. Besides, the LD50 is 0.18 µg/mg in the data set on Solenopsis saevissima, 0.13 µg/mg in the data set with Tuta absoluta [4] and 0.35 µg/mg with Tetragonisca angustula. Besides, the LD80 came out at 1.12 µg/mg in the data set with Solenopsis saevissima, 0.56 µg/mg with Tuta absoluta [4] and 0.81 µg/mg in the data set on Tetragonisca angustula.

Values taken from ChEMBL document CHEMBL3045897, “Bioactivity of compounds from Acmella oleracea against Tuta absoluta (Meyrick) (Lepidoptera: Gelechiidae) and selectivity to two non-target species” (Pest Manag Sci, 2012).
